Screening results (PubChem)
Only some compounds are listed: those with a hit (about 1.5% of all), similar ones and a draw of the others.
C8 TRAIL sens = sensitizes caspase-8 expressing cells to TRAIL; NB7+C8 cells + TRAIL, ATPlite viability luminescence; inhibition (viability loss, TRAIL sensitization), % at 10 µM; 360,000 tested, 1% active; AID 624354;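 active = compounds causing at least 50% loss of cell viability in the single-dose screen, relative to plate controls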
FLuc inh counter = Photinus pyralis luciferase inhibition counter-screen | inhibition, % at 10 µM | ATPLite firefly luciferase biochemical luminescence, 10 min | P08659 | 200,000 tested, 1.5% active | AID 1006;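 active = inhibition above about 50% when tested at 10 µM, limit read from the data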
Target sequence (P08659 whole entry, looked up): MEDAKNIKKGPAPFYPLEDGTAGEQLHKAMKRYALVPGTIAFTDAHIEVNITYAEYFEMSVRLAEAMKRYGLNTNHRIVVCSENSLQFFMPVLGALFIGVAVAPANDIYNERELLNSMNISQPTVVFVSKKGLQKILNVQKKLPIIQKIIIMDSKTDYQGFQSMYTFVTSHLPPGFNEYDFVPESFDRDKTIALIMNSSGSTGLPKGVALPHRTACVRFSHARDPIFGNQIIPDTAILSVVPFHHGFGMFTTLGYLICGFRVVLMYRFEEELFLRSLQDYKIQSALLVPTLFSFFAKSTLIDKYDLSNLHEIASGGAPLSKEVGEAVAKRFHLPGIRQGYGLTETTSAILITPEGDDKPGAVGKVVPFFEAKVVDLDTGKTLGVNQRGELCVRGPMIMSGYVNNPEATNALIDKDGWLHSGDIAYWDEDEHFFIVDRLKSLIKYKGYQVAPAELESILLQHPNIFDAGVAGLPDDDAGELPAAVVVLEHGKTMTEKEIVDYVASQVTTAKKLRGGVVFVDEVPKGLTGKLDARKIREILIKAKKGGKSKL
FLuc act counter = firefly luciferase counter-screen for stimulation assays; ATPlite luciferase biochemical, luminescence, 10 min; 0 = ATP-free wells, 1 = DMSO control; activation factor at 10 µM; P08659; 200,000 tested, under 10 active;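 active = luciferase activation factor, scaled between plate controls, of at least 2 with compound at 10 µM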
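Material: luciferase plus luciferin reagent, cell-free. Medium: PBS buffer for ATP. Also added: ATP substrate, dispensed from a 10.24 µM working solution in PBS. Doses: test compounds dosed from 2 mM stocks in 100% DMSO. Incubation: 10 min post-reagent at room temperature. Technique: light output (luminescence). Read-out basis: luminescence gain marking luciferase activators.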
PPC-1+TRAIL kill = PPC-1 cancer cell killing with TRAIL present. PPC-1 cells + TRAIL, ATPLite viability luminescence. cell killing (% activity), % at 4 µM or 5 µM. 220,000 tested, 0.41% active. AID 1443;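 active = cell killing above 50% in the first pass at 4 µM, then a duplicate retest at 5 µM averaging 50% or more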
Of the large screens only hits and unclear results are named; the others gave an inactive call.

COc1cc2c(cc1OC)-c1nnc(C)n1C(C)(C)C2	PPC-1+TRAIL kill 66.2
COc1ccc(S(=O)(=O)Nc2c(C)n(C)n(-c3ccccc3)c2=O)cc1Br	none (no result: FLuc inh counter, FLuc act counter, PPC-1+TRAIL kill)
COc1ccc(Nc2nnc(SCC(=O)N3CC(=O)Nc4ccccc43)s2)cc1	FLuc inh counter 55
O=C(N/N=C\c1ccc(Cl)s1)c1ccc(Cn2cccn2)o1	none
COc1ccc(C(=O)NN=C2CCCC2)c(OC)c1	none (no result: FLuc inh counter, FLuc act counter, PPC-1+TRAIL kill)
COCCCNC(=O)CSc1nc2ccccc2c(=O)n1Cc1ccc2c(c1)OCO2	none
COCc1nnc(NC(=O)c2cccs2)s1	none
Cc1ccc(Nc2nc(C)cs2)cc1	FLuc inh counter 54 (no result: PPC-1+TRAIL kill)
Cc1c(C)c2ccc(OCC(=O)Nc3ccccn3)c(C)c2oc1=O	C8 TRAIL sens 92.5 (no result: FLuc inh counter, FLuc act counter, PPC-1+TRAIL kill)
COc1ccccc1C1OCC(C)([N+](=O)[O-])CO1 (centres undefined)	none (no result: FLuc inh counter, FLuc act counter, PPC-1+TRAIL kill)
COc1ccc(CCN(C)C(=O)COC(=O)/C=C/c2ccc(C)o2)cc1OC	none (no result: FLuc inh counter, FLuc act counter, PPC-1+TRAIL kill)
Cn1cccc1C(=O)NC(=O)COC(=O)C12CC3CC(CC(O)(C3)C1)C2	FLuc inh counter 57
Nc1ccc2oc(-c3cccc4ccccc34)nc2c1	none
COc1ccc(S(=O)(=O)N2CCC(C(=O)NCCC3=CCCCC3)CC2)cc1C	C8 TRAIL sens 54.3
COn1c(SCc2ccc(Cl)cc2)nc2ccccc2c1=O	C8 TRAIL sens 60
COc1cc(/C=N/NC(=O)COc2ccc(C)cc2)ccc1OC(=O)c1cccs1	C8 TRAIL sens 57
O=C(CSc1nnc(-c2ccc(O)cc2)o1)Nc1ccccc1	none (no result: FLuc inh counter, FLuc act counter, PPC-1+TRAIL kill)
N/C(=N\OC(=O)c1cccc(Br)c1)c1ccncc1	none
COc1ccccc1C(=O)Nc1ccc2oc(-c3ccc(F)cc3)nc2c1	PPC-1+TRAIL kill 53
c1c2c(cc3sc(N4CCCCC4)nc13)OCO2	C8 TRAIL sens 47.4, FLuc inh counter 80.4
CCOC(=O)C1CCCN(c2c(N3CCN(c4cccc(Cl)c4)CC3)c(=O)c2=O)C1 (centres undefined)	none
Cc1cc(C)cc(NC(=S)Nc2cccc3cnccc23)c1	none
C(=N\NC1=Nc2cccc3cccc1c23)/c1cccnc1	FLuc inh counter 59.6
COc1cccc2cc(C(=O)Nc3ccc(S(=O)(=O)NCC4CCCO4)cc3)c(=O)oc12 (centres undefined)	none (no result: FLuc inh counter, FLuc act counter)
CC(C)c1nnc(NC(=O)c2sc3ccccc3c2Cl)s1	FLuc inh counter 64
CCN(c1cccc(C)c1)S(=O)(=O)c1ccc2c(c1)NC(=O)CCS2	none (no result: FLuc inh counter, FLuc act counter, PPC-1+TRAIL kill)
O=C(Nc1nnc(-c2ccncc2)o1)c1ccccc1	none
Cc1ccc(Nc2nc(CSc3nnc(-c4ccccc4C)n3C)cs2)cc1	FLuc inh counter 64
COc1ccc(/C=N/NC(=O)CCn2cnc(-c3ccccc3)c2-c2ccccc2)cc1OC	none
O=C(NCCC1=CCCCC1)c1coc(=O)c(Br)c1	C8 TRAIL sens 53
CN(C)c1ccc(N=Nc2ccccc2C(=O)OCC(=O)N(C)c2ccccc2)cc1	FLuc inh counter 65
Cc1cccc(OCC(=O)Nc2ccc3c(c2)OCO3)c1C	none
O=C(N[C@@H]1C/C=C\C[C@H](CC(=O)N(CCO)Cc2ccccc2)C(=O)NC[C@@H](c2ccccc2)OC1=O)OCC1c2ccccc2-c2ccccc21	none (no result: FLuc inh counter, FLuc act counter, PPC-1+TRAIL kill)
CCn1cc(CNC(=O)CC2C(=O)NCCN2CC(c2ccccc2)c2ccccc2)cn1 (centres undefined)	none
N/C(=N\N=C\c1ccc(O)c(O)c1)c1nonc1N	none (no result: FLuc inh counter, FLuc act counter)
Cc1ccc(NC(=O)C(=O)NCc2ccc(/C=N/NC(=O)c3c(C)nc4ccccn34)o2)cc1	FLuc inh counter 72.6
O=C(/C=C/c1c(Cl)cccc1Cl)NCCc1ccccc1	none
Cc1nc(NC(=S)NC(=O)c2ccccc2)sc1C	C8 TRAIL sens 63 (no result: FLuc inh counter, FLuc act counter)
CCOc1ccccc1N(C)C(=O)C1CCN(S(=O)(=O)c2cccc3nonc23)CC1	none
COc1ccc(CC(=O)Nc2cccc(-c3nnc(-c4ccccc4)o3)c2)cc1OC	C8 TRAIL sens 56.2
Nc1c2c(=O)oc(-c3ccccc3)cc2nn1-c1ccccc1	none
CCN=c1scc(C)n1/N=C/c1cc(Br)c(O)c(Br)c1	none
COc1ccc(N2CC(C(=O)Nc3ccccc3C(=O)NCc3ccco3)CC2=O)cc1 (centres undefined)	none
CC(C)Oc1ccc(C(=O)Nc2nc3ccccc3[nH]2)cc1	C8 TRAIL sens 92.0 (no result: FLuc inh counter, FLuc act counter, PPC-1+TRAIL kill)
COc1cc2c3nnc(-c4ccc(F)cc4)c-3cn(Cc3ccccc3)c2cc1OC	C8 TRAIL sens 67
COc1ccc(-c2sc3ccccc3c2-c2ccc(OCCN(C)C)cc2)cc1	C8 TRAIL sens 79 (no result: FLuc inh counter, FLuc act counter, PPC-1+TRAIL kill)
CC(C)(C)n1ncc2c(=O)n(CC(=O)OCc3ccccc3)cnc21	FLuc inh counter 92
